Results from article PMC5653211 (Journal of medicinal chemistry, 2017).

Experiments:
α7 nAChR [1] = biological target: T1, α7 nAChR (Homo sapiens, UniProt P36544); type: cell-based; conditions: for α7 activation / partial agonism: compound applied alone; for Response when applied alone, of the control ACh response: concentrations of Figure 4, 60 µM ACh control
Method in brief: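 Two-electrode voltage clamp on Xenopus laevis oocytes expressing human α7 nAChR. Test compound applied alone at 10, 30, 100, 300 µM and 1 mM; one comparator was tested only up to 300 µM. Response taken as net charge normalized to 60 µM ACh applied alone.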

α7 nAChR [2] = biological target: T1, α7 nAChR; experiment: PAM-potentiated α7 responses, co-application with 10 µM 1; type: cell-based; conditions: for Potentiation by 1: co-applied with 10 µM 1
Method in brief: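 Human α7 nAChR in Xenopus laevis oocytes, two-electrode voltage clamp. Test compound at 10, 30 or 100 µM co-applied with 10 µM positive allosteric modulator. Net charge normalized to 60 µM ACh controls in the same cells; at least four cells (± S.E.M.). Desensitization: 60 µM ACh responses recorded before and after test compound application, 210 s traces, averaged over 8 cells and normalized to pre-application ACh controls.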

[3] = biological target: human heteromeric nicotinic receptor α4β2 (Homo sapiens, UniProt P17787+P43681); type: cell-based
muscle type human nAChR = muscle type human nAChR (Homo sapiens, UniProt P02708+Q07001); experiment: Activation and ACh competition at muscle type nAChR, oocyte voltage clamp; type: cell-based
[4] = biological target: ganglionic α3β4 human nAChR (Homo sapiens, UniProt P30926+P32297); experiment: Activation and ACh competition at ganglionic α3β4 nAChR, oocyte voltage clamp; type: cell-based
[5] = Hydrolytic stability in water and Ringer's buffer by 1H-NMR; type: physicochemical; conditions: water, room temperature (~ 25 °C), 3 h, 19 h and up to 60 days
α7 nAChR [6] = biological target: T1, α7 nAChR; experiment: Inhibition of α7 ACh-evoked responses, co-application with 60 µM ACh; type: cell-based; conditions: range 0.3–100 µM; co-applied with 60 µM ACh
Method in brief: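 Xenopus laevis oocytes expressing human α7 nAChR, two-electrode voltage clamp. Test compound co-applied with 60 µM ACh at 0.3, 1, 3, 10, 30, 100 […] µM. Net charge normalized to responses to 60 µM ACh applied alone. Each point is the mean of at least four cells (± S.E.M.); IC50 values come from the inhibition concentration-response curve.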

For `CC[S+]1CCN(c2ccccc2)CC1.O=S(=O)([O-])C(F)(F)F` [compound 7, 1-ethyl-4-phenylthiomorpholin-1-ium trifluoromethane sulfonate], the “α7 activation / partial agonism” value (α7 nAChR [1]) was “virtually no activation”, the “Response when applied alone, of the control ACh response” value (from here on “Response when applied alone”) (α7 nAChR [1]) was “less than 10%” and the “PAM response enhancement compared to the parent compound 4” value (α7 nAChR [2]) was 4 fold. For the same compound, the Reversibility of desensitization (α7 nAChR [2]; 100 µM 7 for 30s, then 10 µM PNU120596, subsequent 60 µM ACh response) was “readily reversible”, the “Potentiated response relative to the response to compound applied alone” value (α7 nAChR [2]; coapplication with 10 µM 1) was 2–3 orders of magnitude and the “Response compared to the control ACh response” value (α7 nAChR [2]; coapplication with 10 µM 1, over 10-100 µM compound) was 3 to 25 fold. The “Agonism” value [3] was “failed to show agonism”, the “Activation” value (muscle type human nAChR; 30 µM compound) was “failed to produce measureable activation” and the “Antagonism” value (muscle type human nAChR; co-application with 30 µM ACh) was “weak antagonism”. The “Activation” value ([4]; 30 µM compound) was “failed to produce measureable activation”, the “Antagonism” value ([4]; co-application with 100 µM ACh) was “weak antagonism” and the “Hydrolytic stability, 1H-NMR spectra vs time zero” value [5] was “no differences in the spectra”.

With `CCN1CCN(c2ccccc2)CC1` [compound 5, N-phenyl N’-ethyl piperazine] the “α7 activation / partial agonism” value (α7 nAChR [1]) was “no activation”, the “Response when applied alone” value (α7 nAChR [1]) was “less than 10%” and the “Inhibition of α7 ACh responses” value (α7 nAChR [6]) was “lacked the ability to inhibit”. For the same compound, the “Potentiation by 1” value (α7 nAChR [2]) was “failed to show significant potentiated responses”.

For `CC[N+]1(CC)CCN(c2ccccc2)CC1` [compound 4, N,N-diethyl-N’-phenylpiperazine, reference compound], the “Response when applied alone” value (α7 nAChR [1]) was “less than 10%”, the “Potentiated responses relative to the corresponding ones for 7” value (α7 nAChR [2]; at 10, 30, and 100 µM + 10 µM 1) was “half or less” and the “Potentiation by 1” value (α7 nAChR [2]) was “modest potentiation”.
